Published values pooled from the literature.
Each line is one published result; the experiments were not run side by side.
HTR7: 5-hydroxytryptamine receptor 7 (HTR7, Homo sapiens, UniProt P34969)
CTSB: Cathepsin B (CTSB, Homo sapiens, UniProt P07858)
Oprd1: Delta-type opioid receptor (Oprd1, Rattus norvegicus, UniProt P33533)

SMILES | target | test | conditions | endpoint | value
CC(C)C[C@H](NC(=O)[C@H](CCCCN)NC(=O)[C@@H]1CCCN1C(=O)[C@@H](N)CCCNC(=N)N)C(=O)N[C@@H](CCCCN)C(=O)O | HTR7 | cell-free assay, radioligand |  | Ki | > 10000 nM
COc1cc2oc(-c3ccc(O)c(O)c3)cc(=O)c2c(O)c1O | Genome polyprotein, protease (ZIKV, UniProt A0A024B7W1) | enzyme activity, inhibitor |  | Ki | 4500 nM
CC(C)C[C@H]1C(=O)N2CCC[C@H]2[C@]2(O)O[C@](NC(=O)[C@@H]3C=C4c5cccc6[nH]c(Br)c(c56)C[C@H]4N(C)C3)(C(C)C)C(=O)N12 | HTR7 | ligand displacement, radioligand | cell membranes | Ki | 143 nM
c1cncc(C2C3CCN2CC3)c1 (stereo not drawn) | Neuronal acetylcholine receptor subunit alpha-4/beta-2 (Mus musculus, UniProt O70174+Q9ERK7) | ligand displacement, radioligand | cell membranes | Ki | 7.42 nM
CN(C(=O)[C@H](Cc1ccccc1)NC(=O)[C@@H](NC(=O)OCc1ccccc1)C(C)(C)C)N(C#N)CCC(N)=O | CTSB | enzyme activity, inhibitor |  | Ki | 75 nM
OC(c1ccc(F)cc1)C(F)(F)CCN1CCC(O)(c2ccc(Cl)cc2)CC1 (racemic) | HTR7 | cell-free assay, radioligand |  | Ki | 2710 nM
C[C@H](N)Cn1ncc2ccc3c(c21)CCCO3 | HTR7 | ligand displacement, radioligand |  | Ki | 1160 nM
CCc1cccc(C)c1C[C@H](NC(=O)[C@@H](CCCNC(=N)N)NC(=O)[C@@H](N)Cc1c(C)cc(O)cc1C)C(=O)N[C@@H](CCCCN)C(N)=O | Oprd1 | ligand displacement, radioligand | cell membranes | Ki | 50 nM
CCCCCCCCCCCCCCCCOC[C@H](COP(=O)([O-])OCC[N+](C)(C)C)OC(C)=O | Platelet-activating factor receptor (PTAFR, Homo sapiens, UniProt P25105) | ligand displacement, radioligand |  | IC50 | 0.25 nM
Cc1ccccc1Cc1ccc2c(c1)CN(C(=O)[C@@H](N)Cc1c(C)cc(O)cc1C)CC2 | Oprd1 | ligand displacement, radioligand | cell membranes | Ki | 5.8 nM
COC1=C(N)C(=O)c2nc(-c3nc(C(=O)O)c(C)c(-c4ccc(OC)c(OC)c4O)c3N)ccc2C1=O | Sentrin-specific protease 1 (SENP1, Homo sapiens, UniProt Q9P0U3) | enzyme activity, inhibitor, fluorescence |  | Ki | 138 nM
CC[C@H](C)[C@H](NC(=O)[C@H](CCCNC(=N)N)NC(=O)[C@H](CC(C)C)NC(=O)[C@@H](N)Cc1ccccc1)C(=O)N[C@@H](CCCNC(=N)N)C(=O)N1CCC[C@H]1C(=O)N[C@@H](CCCCN)C(=O)O | HTR7 | cell-free assay, radioligand |  | Ki | > 10000 nM
CC[C@H](NC(=O)OCc1ccccc1)C(=O)N[C@H](C(=O)N[C@@H](CC(C)C)C(=O)N(C)N(C#N)CCC(N)=O)C(C)(C)C | CTSB | enzyme activity, inhibitor |  | Ki | 28.8 nM
Cc1cc(O)cc(C)c1C[C@H](N)C(=O)N[C@@H]1CCN(C(=O)c2ccccc2)c2ccc(Cc3cnc4ccccc4c3)cc21 | Oprd1 | GTPγS binding, antagonist | cell membranes | Kb | 8 nM
Cc1cc(O)cc(C)c1C[C@H](C)C(=O)N[C@@H]1C/C=C/CC[C@@H](C(N)=O)NC(=O)[C@H](Cc2ccccc2)NC(=O)[C@H](Cc2ccccc2)NC1=O | Oprd1 | ligand displacement, radioligand | cell membranes | Ki | 35.3 nM
Cc1cc(O)cc(C)c1C[C@H](N)C(=O)N1CCc2ccc(Cc3ccc(N)cc3)cc2C1 | Oprd1 | ligand displacement, radioligand | cell membranes | Ki | 3.1 nM
N=C(N)NCCC[C@@H]1NC(=O)[C@H](Cc2ccc(O)cc2)NC(=O)[C@@H](CCCCN)NC(=O)[C@@H](Cc2ccccc2)NC1=O | Oprd1 | ligand displacement, radioligand | cell membranes | Ki | > 10000 nM
Cc1cc(O)cc(C)c1C[C@H](N)C(=O)N[C@H](CCCNC(=N)N)C(=O)N[C@@H](Cc1c[nH]c2ccccc12)C(=O)N[C@@H](CCCCN)C(N)=O | Oprd1 | ligand displacement, radioligand | cell membranes | Ki | 186 nM
